Test results published in ChEMBL document CHEMBL1122887, “Structure-activity studies on the N-terminal region of growth hormone releasing factor” (1985).

Experiments:
Type in all cases: functional
Rattus norvegicus [1] = test: Percent growth hormone releasing activity in anesthetized rat relative to hpGRF (1-29)NH2
Summary of the method: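 In pentobarbital-anesthetized male Charles River rats (6–9/group), two subcutaneous analogue doses and GRF(1-29)NH₂ reference doses were given. Plasma GH was measured by radioimmunoassay in jugular blood taken 15 min post-injection. Relative potency with 95% confidence limits came from a four-point assay design by Pugsley's method. Not active means no activity at the doses tested.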

Rattus norvegicus [2] = test: Effect on plasma growth hormone in anesthetized rat at a dose of 0.4 ug/100 g of body weight
Summary of the method: (§1)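 Male Charles River rats (175–350 g) anesthetized with sodium pentobarbital (6 mg/100 g body wt); 30 min later, 6–9 per group received a single subcutaneous 0.5-mL injection of saline, GRF(1-29)NH₂ reference, or one of two analogue doses. Jugular vein blood was drawn 15 min post-injection, and plasma GH was measured by radioimmunoassay, reported as ng/mL ± SE.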

Rattus norvegicus [3] = test: Effect on plasma growth hormone in anesthetized rat at a dose of 1 ug/100 g of body weight; summary of the method: as §1

Compound: CC[C@H](C)[C@H](NC(=O)[C@H](C)NC(=O)[C@H](CC(=O)O)NC(=O)[C@@H](C)NC(=O)[C@H](Cc1ccc(O)cc1)NC(C)=O)C(=O)N[C@@H](Cc1ccccc1)C(=O)N[C@H](C(=O)N[C@@H](CC(N)=O)C(=O)N[C@@H](CO)C(=O)N[C@@H](Cc1ccc(O)cc1)C(=O)N[C@@H](CCCN=C(N)N)C(=O)N[C@@H](CCCCN)C(=O)N[C@H](C(=O)N[C@@H](CC(C)C)C(=O)NCC(=O)N[C@@H](CCC(N)=O)C(=O)N[C@@H](CC(C)C)C(=O)N[C@@H](CO)C(=O)N[C@@H](C)C(=O)N[C@@H](CCCN=C(N)N)C(=O)N[C@@H](CCCCN)C(=O)N[C@@H](CC(C)C)C(=O)N[C@@H](CC(C)C)C(=O)N[C@@H](CCC(N)=O)C(=O)N[C@@H](CC(=O)O)C(=O)N[C@H](C(=O)N[C@@H](CCSC)C(=O)N[C@@H](CO)C(=O)N[C@@H](CCCN=C(N)N)C(N)=O)[C@@H](C)CC)C(C)C)[C@@H](C)O
- Activity (Rattus norvegicus [1]): 2558%
- Activity (Rattus norvegicus [2]): 1300 ng/mL
- Activity (Rattus norvegicus [3]): 2496 ng/mL
